How the values were obtained:
[1] = tested on: SARS-CoV-2 pseudoparticles; conditions: cited from earlier work
human recombinant CYP3A4 = human recombinant CYP3A4 (Homo sapiens, UniProt P08684); conditions: microsomal and recombinant enzyme experiments; cited from earlier work
HSA = conditions: previous investigation; cited from earlier work
SARS-CoV-2 = conditions: cited from earlier work; for effect on viral replication in Calu-3 cells: infected with SARS-CoV-2 at MOI 0.001 for 90 min
[2] = tested on: human intestinal epithelial cells; conditions: up to 50 μM, 24 h cytotoxicity assays; cited from earlier work
PHHs = conditions: up to 50 μM, 24 h cytotoxicity assays; cited from earlier work
[3] = canavanine, replacing arginine in P2 and P4; cited from earlier work
CYP2D6 = CYP2D6 (Homo sapiens, UniProt P10635); assay: Fluorometric CYP2D6 assay in human hepatic microsomes; format: in vitro ADME; conditions: MI-1851 50 µM; quinidine 3 µM
CYP2D6, sequence (P10635 whole entry): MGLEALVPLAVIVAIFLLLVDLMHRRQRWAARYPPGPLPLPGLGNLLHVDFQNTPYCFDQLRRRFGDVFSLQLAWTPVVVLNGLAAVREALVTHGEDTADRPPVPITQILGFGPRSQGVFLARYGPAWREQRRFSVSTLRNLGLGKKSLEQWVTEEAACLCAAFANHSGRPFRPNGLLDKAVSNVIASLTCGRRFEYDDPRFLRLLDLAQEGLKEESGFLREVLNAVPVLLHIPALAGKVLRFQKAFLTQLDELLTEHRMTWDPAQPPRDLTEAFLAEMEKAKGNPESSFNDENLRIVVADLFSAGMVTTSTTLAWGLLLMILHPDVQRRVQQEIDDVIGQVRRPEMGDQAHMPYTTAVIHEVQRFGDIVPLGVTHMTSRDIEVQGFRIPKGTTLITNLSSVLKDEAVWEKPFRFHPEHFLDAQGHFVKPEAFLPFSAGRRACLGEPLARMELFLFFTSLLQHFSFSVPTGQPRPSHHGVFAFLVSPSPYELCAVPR
In short: (§1)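 Human hepatic microsomes were mixed with assay buffer and NADPH-generating system. They were preincubated 15 min at 37 °C with test compound (added solutions 0–250 µM), reference inhibitor or buffer-only background control. A fluorogenic substrate/NADP+ mixture followed, with final protein 10 µg/well. Fluorescence ex/em was 406/468 nm (CYP1A2), 415/502 nm (CYP2C9) and 390/468 nm (CYP2D6). Results are substrate RFU% as mean ± SEM, n = 3 or 4.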

CYP2C9 = CYP2C9 (Homo sapiens, UniProt P11712); assay: Fluorometric CYP2C9 assay in human hepatic microsomes; format: in vitro ADME; conditions: MI-1851 50 µM; tienilic acid 60 µM
CYP2C9, sequence (P11712 whole entry): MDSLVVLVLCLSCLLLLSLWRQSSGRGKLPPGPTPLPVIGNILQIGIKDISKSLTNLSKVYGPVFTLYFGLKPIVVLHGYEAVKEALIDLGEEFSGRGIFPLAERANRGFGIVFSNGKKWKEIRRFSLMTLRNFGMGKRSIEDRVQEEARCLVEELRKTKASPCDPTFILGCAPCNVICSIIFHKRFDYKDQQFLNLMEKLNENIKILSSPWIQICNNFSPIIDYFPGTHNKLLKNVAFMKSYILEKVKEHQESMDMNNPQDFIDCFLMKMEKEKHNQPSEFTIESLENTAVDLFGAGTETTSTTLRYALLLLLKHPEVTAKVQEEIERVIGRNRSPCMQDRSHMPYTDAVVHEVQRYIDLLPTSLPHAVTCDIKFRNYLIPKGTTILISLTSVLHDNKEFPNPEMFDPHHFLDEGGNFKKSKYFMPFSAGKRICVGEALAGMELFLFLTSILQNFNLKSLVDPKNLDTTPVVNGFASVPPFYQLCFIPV
In short: as §1

CYP1A2 [4] = target: T1, CYP1A2 (Homo sapiens, UniProt P05177); assay: Fluorometric CYP1A2 assay in human hepatic microsomes; format: in vitro ADME; conditions: MI-1851 50 µM; α-naphthoflavone 6 µM
T1 sequence (P05177 1-516): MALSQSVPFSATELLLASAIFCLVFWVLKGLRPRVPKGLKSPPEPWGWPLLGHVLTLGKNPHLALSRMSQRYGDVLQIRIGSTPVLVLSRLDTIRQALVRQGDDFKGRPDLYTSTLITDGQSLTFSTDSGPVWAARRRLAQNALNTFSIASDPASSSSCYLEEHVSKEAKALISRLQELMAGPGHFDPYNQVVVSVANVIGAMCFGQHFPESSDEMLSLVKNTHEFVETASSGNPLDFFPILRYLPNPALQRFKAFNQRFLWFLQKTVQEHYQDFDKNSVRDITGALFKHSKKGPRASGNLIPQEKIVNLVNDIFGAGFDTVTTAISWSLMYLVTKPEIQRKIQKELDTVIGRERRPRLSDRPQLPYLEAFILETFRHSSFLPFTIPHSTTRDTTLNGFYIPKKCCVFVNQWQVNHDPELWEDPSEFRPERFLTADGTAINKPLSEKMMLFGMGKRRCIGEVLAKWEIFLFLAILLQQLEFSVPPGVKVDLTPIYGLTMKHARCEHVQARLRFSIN
In short: as §1

CYP1A2 [5] = target: T1, CYP1A2; assay: CYP1A2 luminescent P450-Glo assay in PHHs; format: cell-based; conditions: 2 h; MI-1851 10, 20, 50 and 100 µM; α-naphthoflavone 10 µM
In short: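 Cryopreserved primary human hepatocytes were thawed in recovery medium and plated for 6 h in medium with 5% FBS. They were then kept FBS-free on collagen-coated membrane inserts at 37 °C, 5% CO2. Cells were washed in serum-free medium and exposed 2 h to test compound (0–100 µM; freshly diluted from 10 mM DMSO stock). CYP1A2 was read by P450-Glo with luciferin 1A2. Groups were compared by one-way ANOVA/Tukey.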

human recombinant CYP3A4, sequence (P08684 whole entry): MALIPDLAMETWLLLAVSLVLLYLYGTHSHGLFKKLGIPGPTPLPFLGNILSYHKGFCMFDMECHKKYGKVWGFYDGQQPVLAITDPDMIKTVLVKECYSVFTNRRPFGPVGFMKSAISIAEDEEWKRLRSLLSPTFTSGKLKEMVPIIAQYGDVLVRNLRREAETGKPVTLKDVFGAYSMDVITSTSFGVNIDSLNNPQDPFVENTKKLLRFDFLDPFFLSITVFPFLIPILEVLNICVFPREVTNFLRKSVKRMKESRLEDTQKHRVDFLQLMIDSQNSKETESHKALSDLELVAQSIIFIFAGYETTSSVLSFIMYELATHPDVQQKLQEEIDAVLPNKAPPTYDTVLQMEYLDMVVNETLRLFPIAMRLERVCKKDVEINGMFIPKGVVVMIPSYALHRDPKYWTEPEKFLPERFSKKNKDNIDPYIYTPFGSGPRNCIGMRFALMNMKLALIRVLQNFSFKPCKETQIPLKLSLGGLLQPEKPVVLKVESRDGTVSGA

CCOC(=O)[C@H]1O[C@@H]1C(=O)N[C@@H](CC(C)C)C(=O)NCCC(C)C [E64d]
effect on infection with SARS-CoV-2 pseudoparticles [1]: could decrease infection

N=C(N)c1cccc(C[C@H](NS(=O)(=O)c2cccc(-c3ccc(Cl)cc3Cl)c2)C(=O)N2CCC(CCN)CC2)c1.O=C(O)C(F)(F)F.O=C(O)C(F)(F)F [MI-432]
inhibition of CYP3A4 (human recombinant CYP3A4): potent inhibitors of CYP3A4 at the nanomolar or low micromolar range | interactions with HSA (HSA): no or only weak interactions | effect on viral titers in human airway epithelial Calu-3 cells (SARS-CoV-2): efficiently reduced | effect on viral replication in Calu-3 cells (SARS-CoV-2): inhibit viral replication

COc1ccc(-c2cccc(S(=O)(=O)N[C@@H](Cc3cccc(C(=N)N)c3)C(=O)N3CCN(C(=O)NC4CCCCC4)CC3)c2)c(OC)c1 [MI-1900]
inhibition of CYP3A4 (human recombinant CYP3A4): potent inhibitors of CYP3A4 at the nanomolar or low micromolar range | damage to human intestinal epithelial cells [2]: did not cause damage | damage to PHHs (PHHs): did not cause damage | interactions with HSA (HSA): no or only weak interactions | effect on viral titers in human airway epithelial Calu-3 cells (SARS-CoV-2): efficiently reduced | effect on viral replication in Calu-3 cells (SARS-CoV-2): inhibit viral replication

N=C(N)NOCC[C@H](N)C(=O)O [canavanine]
pKa [3]: 7.04

C=C[C@H]1C[N@@]2CC[C@H]1C[C@@H]2[C@@H](O)c1ccnc2ccc(OC)cc12 [quinidine]
effect on human microsomal CYP2D6 activity (CYP2D6): significant inhibition

O=C(O)COc1ccc(C(=O)c2cccs2)c(Cl)c1Cl [tienilic acid]
effect on human microsomal CYP2C9 activity (CYP2C9): significant inhibition

O=c1cc(-c2ccccc2)oc2c1ccc1ccccc12 [α-naphthoflavone]
effect on human microsomal CYP1A2 activity (CYP1A2 [4]): significant inhibition | effect on CYP1A2 activity in PHHs (CYP1A2 [5]): significant inhibitory effects

aprotinin
effect on virus replication in vitro (SARS-CoV-2; 10 µM, 48 h post infection): decreased the virus replication | effect on viral replication in Calu-3 cells (SARS-CoV-2): inhibit viral replication
